Bioassay records as filed in PubChem.
STAT3 activator: activators of IL-6 induced STAT3 signaling; activation (% of control), % at 5.6 µM; 0.91% of 190,000 active; AID 871; U3A cells, IL-6 STAT3-luciferase reporter, luminescence; 100% = signal with IL-6 EC80 alone;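 active = activation above the screen-wide mean of compound activation plus 3 SD, cut at about 130% in these data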
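Material: human U3A cells carrying STAT3-luciferase construct. Measured by: reporter luminescence signal. Timing: compound 1 h, then IL-6 6 h at 37 °C.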
STAT1 inh: reduces IFN-gamma driven STAT1 reporter signal | NIH 3T3 STAT1-luciferase reporter, luminescence | inhibition, % at 5.5 µM | 0.35% of 200,000 active;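 active = inhibition above a set limit, the mean inhibition across all tested compounds plus 3 SD, cut at about 34% in these data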
NF-kB expr up: NF-kB expression increase, human neuronal cells; NF-kB reporter expression; stronger effect = higher value; fold change at 12.5 µM; 1.6% of 190,000 active; AID 1239; in the data active = fold change above about 3.3
APP 5'UTR act: activates APP 5'UTR luciferase reporter. 1% of 190,000 active. activation, % at 2 µM. AID 1276. SH-SY5Y APP 5'UTR luciferase reporter, luminescence; zero percent = DMSO vehicle wells;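 active = activation above a set limit, based on mean plus 3 SD of controls, cut at about 140% in these data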
STAT3 blocker: STAT3 signaling inhibition; U3A cells, IL-6 STAT3-luciferase reporter, luminescence; host cell line lacks STAT1; inhibition, % at 5.5 µM; 0.89% of 190,000 active; AID 862;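 active = inhibition above the mean inhibition across all screened compounds plus 3 SD, cut at about 44% in these data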
STAT1 act: increases IFN-gamma driven STAT1 reporter signal; NIH 3T3 STAT1-luciferase reporter, luminescence; 100% = IFN-gamma alone, no compound; activation (% of control), % at 5.5 µM; 2.6% of 200,000 active; AID 932;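 active = activation above the screen-wide mean activation plus 3 SD, cut at about 130% in these data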
STAT1 act conf: STAT1 activation, confirmation assay. 97% of 1,200 active. shares compounds with STAT1 act. NIH 3T3 STAT1-luciferase reporter, IFN-gamma potentiation, luminescence; 100% = IFN-gamma EC80 alone, no compound. AID 1262. activation (% of control), % at 5.7 µM;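 active = activation above a set limit carried over from the earlier primary STAT1 screen, cut at about 140% in these data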
NFkB act: NF-kappaB activation in STAT1 activator counter-screen. shares compounds with STAT1 act. HEK293T NF-kB luciferase reporter, TNF-alpha stimulated, luminescence; 100% = TNF-alpha with vehicle only. activation (% of control), % at 5.7 µM. 43% of 1,200 active. AID 1306;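 active = activation above the mean of solvent-only control wells plus 3 SD, set per campaign, cut at about 130% in these data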;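 note: TNF-alpha given at a submaximal dose yielding about 80% of full reporter signal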
STAT3 act STAT1c: human STAT3 activation in STAT1 activator counter-screen | 46% of 1,200 active | shares compounds with STAT1 act | activation (% of control), % at 5.7 µM | U3A cells STAT3-luciferase reporter, IL-6, luminescence; cells lack STAT1; 100 = IL-6 alone, no compound effect;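 active = activation above the solvent-only control well mean plus 3 SD, set per plate batch, cut at about 110% in these data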;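 note: higher means more STAT3 reporter activation so hits are non-selective activators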
Of the large screens only hits and unclear results are named; the others gave an inactive call (follow-up assays come after a bar, where shown). Compounds with a hit are over-represented: about 5.1% of the library has one in this group of screens.

COc1ccc(Nc2nc(-c3cccs3)cs2)cc1	STAT1 act 182 | STAT1 act conf 214 | NFkB act 151 | STAT3 act STAT1c 122
O=C(NC(=S)N1CCCc2ccccc21)c1ccc([N+](=O)[O-])cc1	none
O=P(OCC1CC1)(c1ccccc1)c1ccccc1	none
CCOC(=O)c1sc(NC(=O)Nc2ccccc2)cc1C	NF-kB expr up 9.5, APP 5'UTR act 173, STAT1 act 189 | STAT1 act conf 222 | NFkB act inactive | STAT3 act STAT1c inactive
Cc1ccc(NC(=O)c2cc3c(s2)CCCC3)cc1	NF-kB expr up 8.8, STAT1 act 160 | STAT1 act conf 203 | NFkB act 154 | STAT3 act STAT1c inactive
CCN(CC)c1ccc(NC(=O)c2cccc(C)c2OC)c(C)c1	NF-kB expr up 4.15, STAT1 act 152.5 | STAT1 act conf 175.4 | NFkB act 137.0 | STAT3 act STAT1c inactive
Cc1ccc2nc(/C=C/c3cccc(F)c3)ccc2c1	NF-kB expr up 7.43, APP 5'UTR act 213.8, STAT1 act 194.3 | STAT1 act conf 259.4 | NFkB act 149.9 | STAT3 act STAT1c 116.0
O/N=C/c1ccc(OCc2ccccc2)c(Br)c1	NF-kB expr up 6.71, STAT1 act 162.3 | STAT1 act conf 188.2 | NFkB act inactive | STAT3 act STAT1c 123.2
CC(C)(C)NC(=O)NC(=O)CSc1nnc(COc2ccccc2Cl)o1	none
CCC(=O)N(CCc1ccc(S(N)(=O)=O)cc1)C1CC(=O)N(c2ccc(OC)cc2)C1=O (stereo unspecified)	none
COCCn1c(C)cc(C(=O)CSc2nc3ccccc3c(=O)n2Cc2ccco2)c1C	APP 5'UTR act 181, STAT1 act 152 | STAT1 act conf 236 | NFkB act 149 | STAT3 act STAT1c 127
Cc1ccc(S(=O)(=O)Nc2ccc3c4c(cccc24)CC3)c(C)c1	none (no result: NF-kB expr up)
O=C(Nc1cccc(Cl)c1)c1ccc2c(=O)n3c(nc2c1)CCCCC3	APP 5'UTR act 202, STAT1 act 162 | STAT1 act conf 180 | NFkB act inactive | STAT3 act STAT1c inactive
CCNc1nc(NCC)n2c(SC(C(=O)Nc3cc(C)ccc3OC)c3ccccc3)nnc2n1 (stereo unspecified)	none
CCN(CC)c1ccc(C(=O)Nc2ccccc2)cc1[N+](=O)[O-]	STAT1 act 160 | STAT1 act conf 163 | NFkB act inactive | STAT3 act STAT1c inactive
CC(=O)c1cccc(NC(=S)NC(=O)c2ccc(Cl)cc2)c1	STAT1 act 162 | STAT1 act conf 173 | NFkB act inactive | STAT3 act STAT1c inactive
Cc1ccc(-c2nnc(SCC(N)=O)n2C)cc1	none
CCOC(=O)/C=C/C(=O)Nc1nccs1	none
CCCCn1cnc2c(sc3nc4c(cc32)CSC(C)(C)C4)c1=O	APP 5'UTR act 166, STAT1 act 152 | STAT1 act conf 208 | NFkB act 134 | STAT3 act STAT1c inactive
CC(C(=O)Nc1ccccc1)N(C)CCOc1ccc(Br)cc1 (stereo unspecified)	none
O=c1c2ccccc2cnn1-c1ccc(Cl)cc1	NF-kB expr up 5.1, STAT1 act 166 | STAT1 act conf 192 | NFkB act inactive | STAT3 act STAT1c 128
C/C(=N\NC(=O)c1cccs1)C(C)(C)C	STAT1 act 158 | STAT1 act conf inactive | NFkB act inactive | STAT3 act STAT1c 113
C=C(C)CNC(=S)N1CCNC(=O)C1CC(=O)OC (stereo unspecified)	none
CC(=O)c1cccc(N/C=C\C(=O)c2ccc(C)cc2)c1	NF-kB expr up 6.7, APP 5'UTR act 155, STAT1 act 180 | STAT1 act conf 211 | NFkB act inactive | STAT3 act STAT1c inactive
CCCCNC(=S)Nc1ccc(-c2nc3ccc(C)cc3s2)cc1	NF-kB expr up 11, APP 5'UTR act 180, STAT1 act 151 | STAT1 act conf 210 | NFkB act 143 | STAT3 act STAT1c inactive
Cn1c(CNc2nc3ccccc3n2C)nc2ccccc21	none
O=C(N/N=C/C=C\c1ccccc1[N+](=O)[O-])c1ccncc1	none
O=C(CCC1CCCCC1)NNC(=O)c1cnccn1	none
O=C(/C=C/c1cccs1)Nc1cccc(NC(=O)/C=C/c2cccs2)n1	none
CC1=C(n2nnc([N+](=O)[O-])n2)C(c2cccnc2)C(C#N)=C(N)O1 (stereo unspecified)	none
O=C(Cc1cccs1)Nc1cccc(-c2nc3cc4ccccc4cc3[nH]2)c1	NF-kB expr up 4.8, APP 5'UTR act 195, STAT1 act 197 | STAT1 act conf 270 | NFkB act 158 | STAT3 act STAT1c inactive
O=C(OCc1cccc(F)c1)c1ccc2c(c1)-c1ccccc1C2=O	none
Nc1nc2nc(-c3ccccc3)cc(=O)n2[nH]1	none
O=C(NC1CCCCC1)C1CC(=O)N(c2cccc([N+](=O)[O-])c2)C1 (stereo unspecified)	none
Cc1csc2nc(CSc3ccc(Cl)cc3)cn12	NF-kB expr up 6, APP 5'UTR act 149, STAT1 act 153 | STAT1 act conf 198 | NFkB act 135 | STAT3 act STAT1c inactive
CCOc1ccc(S(=O)(=O)N(C)c2ccc(OCC(=O)NCC3CCCO3)cc2)cc1 (stereo unspecified)	none
Nc1c(Cl)ncnc1N/N=C/c1ccc2ccccc2n1	STAT1 act 162 | STAT1 act conf 161 | NFkB act inactive | STAT3 act STAT1c 138
Cc1cccc(C2c3[nH]c4ccccc4c3CCN2C(=O)c2cc3c([nH]c2=O)CCCC3)n1 (stereo unspecified)	none
O=C(NCCc1ccccc1)c1n[nH]c2ccccc12	NF-kB expr up 3.4, STAT1 act 164 | STAT1 act conf 184 | NFkB act inactive | STAT3 act STAT1c inactive
Cc1ccc(C)c(N/N=C2\CCCNC2=O)c1	none
COc1ccc(-c2noc(Cc3cccs3)n2)cc1	NF-kB expr up 3.9, STAT1 act 162 | STAT1 act conf 181 | NFkB act 138 | STAT3 act STAT1c inactive
Cc1cc(C)c2nc(N3CCC(C(=O)NCCCN4CC(C)CC(C)C4)CC3)sc2c1 (stereo unspecified)	none
